Data as given in ChEMBL document CHEMBL1153417, “5,7,8-Trimethyl-benzopyran and 5,7,8-trimethyl-1,4-benzoxazine aminoamide derivatives as novel antiarrhythmics against ischemia-reperfusion injury” (J Med Chem, 2009).
Calls of active or inactive are those of the source. The rule behind the calls is not given here.

Columns and labels:
Heart [1] = assay: Antiarrhythmic activity in ischemia-reperfusion injury exposed Wistar rat heart assessed as premature ventricular beats at 30 uM relative to untreated control; format: functional
Procedure, shortened: (§1)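 Rat hearts were taken under pentobarbital (30-40 mg per animal) after iv heparin. They were perfused by Langendorff at 90 cm H2O with oxygenated KHB buffer (pH 7.2, 11 mmol l-1 glucose) at 37 °C. After 20 min equilibration came 15 min ischemia (glucose-free KHB with 10 mM Tris-HCl, N2-equilibrated), then 60 min reperfusion. Compound was present for the last 5 min of ischemia and through reperfusion; n = 3-5.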

Heart [2] = assay: Antiarrhythmic activity in ischemia-reperfusion injury exposed Wistar rat heart assessed as premature ventricular beats at 100 uM relative to untreated control; format: functional; procedure, shortened: as §1
Heart [3] = assay: Antioxidant activity in ischemia-reperfusion injury exposed Wistar rat heart assessed as malondialdehyde level per gram of wet tissue at 1 uM by thiobarbituric acid test; format: functional; procedure, shortened: as §1
Heart [4] = assay: Antiarrhythmic activity in ischemia-reperfusion injury exposed Wistar rat heart assessed as arrhythmia score at 1 uM; format: functional; procedure, shortened: as §1
Heart [5] = assay: Antiarrhythmic activity in ischemia-reperfusion injury exposed Wistar rat heart assessed as premature ventricular beats at 1 uM relative to untreated control; format: functional; procedure, shortened: as §1
Heart [6] = assay: Antioxidant activity in ischemia-reperfusion injury exposed Wistar rat heart assessed as reduction of malondialdehyde level at 2 uM by thiobarbituric acid test relative to control; format: functional; set-up: scale not given: the % may be the effect or the level left; procedure, shortened: as §1
Oryctolagus cuniculus [7] = species: Oryctolagus cuniculus; assay: Electrophysiological effect in New Zealand rabbit right ventricular papillary muscle assessed as resting membrane potential at 5 uM at 1 Hz stimulation frequency; format: functional, tissue-based; conditions: Muscle tissue
Procedure, shortened: (§2)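 Right ventricular papillary muscle tips were superfused at 37 °C with bicarbonate solution (pH 7.35-7.40, 95% O2/5% CO2). They were paced at 1 Hz (1000 ms cycle length) with 1 ms constant-current pulses through a bipolar platinum electrode. Transmembrane potentials were recorded by conventional microelectrodes, and RP, CT, APA, Vmax, APD50 and APD90 were measured automatically.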

[8] = Electrophysiological effect in New Zealand rabbit right ventricular papillary muscle assessed as action potential amplitude at 5 uM at 1 Hz stimulation frequency; format: functional, Oryctolagus cuniculus, Muscle tissue; procedure, shortened: as §2
[9] = Electrophysiological effect in New Zealand rabbit right ventricular papillary muscle assessed as action potential duration measured at 50% repolarization at 5 uM at 1 Hz stimulation frequency; format: functional, Oryctolagus cuniculus, Muscle tissue; procedure, shortened: as §2
[10] = Electrophysiological effect in New Zealand rabbit right ventricular papillary muscle assessed as action potential duration measured at 90% repolarization at 5 uM at 1 Hz stimulation frequency; format: functional, Oryctolagus cuniculus, Muscle tissue; procedure, shortened: as §2
[11] = Electrophysiological effect in New Zealand rabbit right ventricular papillary muscle assessed as maximal rate of depolarization at 5 uM at 1 Hz stimulation frequency; format: functional, Oryctolagus cuniculus, Muscle tissue; procedure, shortened: as §2
Oryctolagus cuniculus [12] = species: Oryctolagus cuniculus; assay: Electrophysiological effect in New Zealand rabbit right ventricular papillary muscle assessed as increase in conduction time at 5 uM at 1 Hz stimulation frequency; format: functional, tissue-based; conditions: Muscle tissue; procedure, shortened: as §2
Heart [13] = assay: Antioxidant activity in ischemia-reperfusion injury exposed Wistar rat heart assessed as reduction of malondialdehyde level at 1 uM by thiobarbituric acid test relative to control; format: functional; set-up: scale not given: the % may be the effect or the level left; procedure, shortened: as §1
Heart [14] = assay: Toxicity in ischemia-reperfusion injury exposed Wistar rat heart assessed as induction of ventricular tachycardia at 1 uM; format: tissue-based; procedure, shortened: as §1
Heart [15] = assay: Toxicity in ischemia-reperfusion injury exposed Wistar rat heart assessed as induction of ventricular fibrillation at 1 uM; format: tissue-based; procedure, shortened: as §1
Oryctolagus cuniculus [16] = species: Oryctolagus cuniculus; assay: Electrophysiological effect in New Zealand rabbit right ventricular papillary muscle assessed as resting membrane potential at 20 um at 1 Hz stimulation frequency; format: functional, tissue-based; conditions: Muscle tissue; procedure, shortened: as §2
[17] = Electrophysiological effect in New Zealand rabbit right ventricular papillary muscle assessed as action potential amplitude at 20 uM at 1 Hz stimulation frequency; format: functional, Oryctolagus cuniculus, Muscle tissue; procedure, shortened: as §2
[18] = Electrophysiological effect in New Zealand rabbit right ventricular papillary muscle assessed as action potential duration measured at 50% repolarization at 20 uM at 1 Hz stimulation frequency; format: functional, Oryctolagus cuniculus, Muscle tissue; procedure, shortened: as §2
[19] = Electrophysiological effect in New Zealand rabbit right ventricular papillary muscle assessed as action potential duration measured at 90% repolarization at 20 uM at 1 Hz stimulation frequency; format: functional, Oryctolagus cuniculus, Muscle tissue; procedure, shortened: as §2
[20] = Electrophysiological effect in New Zealand rabbit right ventricular papillary muscle assessed as maximal rate of depolarization at 20 uM at 1 Hz stimulation frequency; format: functional, Oryctolagus cuniculus, Muscle tissue; procedure, shortened: as §2

## CCCCCCC1(C)CC(NC(=O)CN(CC)CC)c2c(C)c(O)c(C)c(C)c2O1 (configuration not stated)
Heart [1]
  Activity: 10%
Heart [2]
  Activity: 9%

## CCOC(=O)C1(C)CN(C(=O)CN(CC)CC)c2c(C)cc(C)c(C)c2O1 (configuration not stated)
Heart [3]
  Activity: 88.6 ng/g
Heart [4]
  Activity: 1
Heart [5]
  Activity: 3%
Heart [6]
  Activity: 61%
Oryctolagus cuniculus [7]
  Activity: -86.6 mV
[8]
  Activity: 110.9 mV
[9]
  Activity: 161.7 ms
[10]
  Activity: 201.2 ms
[11]
  Activity: 171.9 V/s
Oryctolagus cuniculus [12]
  Activity: Active

## CCN(CC)CC(=O)N1C[C@H](c2ccccc2)Oc2c(C)c(C)c(Cl)c(C)c21
Heart [3]
  Activity: 106 ng/g
Heart [4]
  Activity: 4.3
Heart [5]
  Activity: 1.5%
Heart [13]
  Activity: 50%
Heart [14]
  Activity: Toxic
Heart [15]
  Activity: Toxic

## CCOC(=O)C1(C)CN(C(=O)CN(CC)CC)c2c(C)c(Cl)c(C)c(C)c2O1 (configuration not stated)
Oryctolagus cuniculus [7]
  Activity: -81.5 mV
[8]
  Activity: 105.1 mV
[9]
  Activity: 107.7 ms
[10]
  Activity: 159.5 ms
[11]
  Activity: 184.7 V/s
Oryctolagus cuniculus [12]
  Activity: Active

## CCN(CC)CC(=O)N1CCOc2c(C)c(C)c(Cl)c(C)c21
Heart [3]
  Activity: 163 ng/g
Heart [4]
  Activity: 1
Heart [5]
  Activity: 3.9%
Heart [6]
  Activity: 29%

## CCN(CC)CC(=O)N1CC(c2ccccc2)Oc2c(C)c(C)c(OC)c(C)c21 (configuration not stated)
Heart [3]
  Activity: 136 ng/g
Heart [4]
  Activity: 1
Heart [5]
  Activity: 2.8%

## CCN(CC)CC(=O)N1CCOc2c(C)c(C)cc(C)c21
Heart [3]
  Activity: 152 ng/g
Heart [4]
  Activity: 1.3
Heart [5]
  Activity: 3.4%
Heart [6]
  Activity: 34%
Oryctolagus cuniculus [7]
  Activity: -85.8 mV
[8]
  Activity: 111.9 mV
[9]
  Activity: 192.3 ms
[10]
  Activity: 236.8 ms
[11]
  Activity: 200.2 V/s

## CCN(CC)CC(=O)NC1CC(c2ccccc2)Oc2c(C)c(C)c(O)c(C)c21 (configuration not stated)
Heart [3]
  Activity: 129 ng/g
Heart [4]
  Activity: 3.6
Heart [5]
  Activity: 4.3%
Heart [6]
  Activity: 45%

## CCN(CC)CC(=O)N1CC(c2ccccc2)Oc2c(C)c(C)cc(C)c21 (configuration not stated)
Heart [3]
  Activity: 120 ng/g
Heart [4]
  Activity: 1
Heart [5]
  Activity: 0.5%
Heart [6]
  Activity: 48%
Oryctolagus cuniculus [7]
  Activity: -82.7 mV
[8]
  Activity: 115.1 mV
[9]
  Activity: 175.6 ms
[10]
  Activity: 210.9 ms
[11]
  Activity: 174.5 V/s
Oryctolagus cuniculus [12]
  Activity: Active

## CCN(CC)CC(=O)N1CC(C)(C)Oc2c(C)c(C)c(Cl)c(C)c21
Heart [3]
  Activity: 143 ng/g
Heart [4]
  Activity: 5.7
Heart [5]
  Activity: 2.1%
Oryctolagus cuniculus [7]
  Activity: -85.3 mV
[8]
  Activity: 116.2 mV
[9]
  Activity: 171.6 ms
[10]
  Activity: 214.4 ms
[11]
  Activity: 188.4 V/s

## CCN(CC)CC(=O)NC1CC(C)(C)Oc2c(C)c(C)c(O)c(C)c21 (configuration not stated)
Heart [1]
  Activity: 9%
Heart [2]
  Activity: 8%

## CCN(CC)CC(=O)N1CC(c2ccccc2)Oc2c(C)c(C)c(Cl)c(C)c21 (configuration not stated)
Heart [3]
  Activity: 118 ng/g
Heart [4]
  Activity: 1
Heart [5]
  Activity: 1%

## Cc1cccc(C)c1OCC(C)N (configuration not stated) [MEXILETINE]
Oryctolagus cuniculus [16]
  Activity: -85.7 mV
[17]
  Activity: 105.9 mV
[18]
  Activity: 141 ms
[19]
  Activity: 180.9 ms
[20]
  Activity: 190.3 V/s

## CCN(CC)CC(=O)N1C[C@@H](c2ccccc2)Oc2c(C)c(C)c(Cl)c(C)c21
Heart [3]
  Activity: 153 ng/g
Heart [4]
  Activity: 1
Heart [5]
  Activity: 0.8%

## CCN(CC)CC(=O)N1CC(C)(C)Oc2c(C)c(C)cc(C)c21
Heart [3]
  Activity: 160 ng/g
Heart [4]
  Activity: 5.1
Heart [5]
  Activity: 1.6%
Oryctolagus cuniculus [7]
  Activity: -85.9 mV
[8]
  Activity: 108.4 mV
[9]
  Activity: 147.1 ms
[10]
  Activity: 179.5 ms
[11]
  Activity: 175.4 V/s
Oryctolagus cuniculus [12]
  Activity: Active

## CCN(CC)CC(=O)Nc1c(C)cccc1C [LIDOCAINE]
Heart [3]
  Activity: 160 ng/g
Heart [4]
  Activity: 1
Heart [5]
  Activity: 3.1%

## CC(C)NCC(O)c1ccc(NS(C)(=O)=O)cc1 (configuration not stated) [SOTALOL]
Oryctolagus cuniculus [16]
  Activity: -85.9 mV
[17]
  Activity: 109.5 mV
[18]
  Activity: 219.9 ms
[19]
  Activity: 275 ms
[20]
  Activity: 202.4 V/s
